Measured values: ChEMBL document CHEMBL1124613, “Synthesis, tubulin binding, antineoplastic evaluation, and structure-activity relationship of oncodazole analogues” (J Med Chem, 1989)

Assays:
Mus musculus [1] = assay: In vivo percent increase in life span at Maximum tolerated dose in syngeneic B6D2F1 female mice bearing ip implanted P388 leukemia; Negative; assay type: functional
In short: (§1)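 Female B6D2F1 mice given ip implants of 10⁶ P388 leukemia cells. Drug given ip on days 1-5 after implantation at 320-20 mg/kg per day; maximally tolerated dose reported in mg/kg per day. Percent increase in lifespan taken at that dose from median survival time versus untreated controls. Under 25% increase counts as negative.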

Mus musculus [2] = assay: In vivo Maximum tolerated dose in syngeneic B6D2F1 female mice bearing ip implanted P388 leukemia.; assay type: functional; in short: as §1
B16 = assay: Inhibition B16 melanoma cell monolayer proliferation; assay type: functional, cell-based; details: Mus musculus
In short: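 Mouse B16 melanoma cells grown as monolayers with continuous 72-h exposure to compound. IC50 is the concentration that inhibits proliferation by 50%.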

Tubulin alpha chain = Tubulin alpha chain (Sus scrofa, UniProt P02550); assay: Displacement of 5.8 uM [3H]-oncodazole from homogeneous tubulin.
Tubulin alpha chain, sequence (P02550 whole entry, looked up): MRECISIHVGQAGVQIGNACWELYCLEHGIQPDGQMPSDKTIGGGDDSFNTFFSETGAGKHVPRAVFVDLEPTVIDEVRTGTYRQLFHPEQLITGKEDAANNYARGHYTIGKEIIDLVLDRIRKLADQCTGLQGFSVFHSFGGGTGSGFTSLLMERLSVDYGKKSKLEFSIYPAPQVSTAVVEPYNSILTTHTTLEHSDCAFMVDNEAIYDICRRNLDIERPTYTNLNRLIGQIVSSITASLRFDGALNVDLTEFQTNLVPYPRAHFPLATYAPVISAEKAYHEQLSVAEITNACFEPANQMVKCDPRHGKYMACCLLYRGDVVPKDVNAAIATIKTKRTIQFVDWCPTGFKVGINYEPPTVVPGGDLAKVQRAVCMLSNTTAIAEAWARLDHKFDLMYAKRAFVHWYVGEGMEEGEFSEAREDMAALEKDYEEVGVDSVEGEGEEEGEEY
In short: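 Equilibrium binding to soluble, homogeneous tubulin, measured by displacement of 5.8 μM [³H]oncodazole. IC50 (μM) is the concentration that displaces the label, given as mean ± SEM.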

Mus musculus [3] = assay: In vivo percent increase in life span at Maximum tolerated dose in syngeneic B6D2F1 female mice bearing ip implanted P388 leukemia.; assay type: functional; in short: as §1
Mus musculus [4] = assay: Compound was tested in vivo for percent increase in life span at Maximum tolerated dose in syngeneic B6D2F1 female mice bearing intraperitoneally implanted P388 leukemia (exp 2); assay type: functional; in short: as §1

| SMILES | ILS (Mus musculus [1]) [%] | MTD (Mus musculus [2]) [mg/kg] | IC50 (B16) [µM] | IC50 (Tubulin alpha chain) [µM] | ILS (Mus musculus [3]) [%] | ILS (Mus musculus [4]) [%] |
| --- | --- | --- | --- | --- | --- | --- |
| CCOC(=O)Nc1nc2cc(C(=O)c3cccs3)ccc2[nH]1 | <25 | 160 | 0.2 | – | – | – |
| COC(=O)Nc1nc2cc(C(=O)c3cc(CC(=O)NCCN)cs3)ccc2[nH]1 | <25 | 80 | > 70 | – | – | – |
| COC(=O)Nc1nc2cc(C(=O)c3cccs3)ccc2n1C | <25 | 160 | 20 | – | – | – |
| COC(=O)Nc1nc2ccc(C(=O)c3cc(C([N+]#N)C(F)(F)F)cs3)cc2[nH]1 (centres undefined) | – | – | 0.14 | 8.3 | – | – |
| COC(=O)Cc1csc(C(=O)c2ccc3[nH]c(NC(=O)OC)nc3c2)c1 | – | 30 | 0.04 | 5 | 65 | – |
| COC(=O)Nc1nc2ccc(C(=O)c3cccs3)cc2n1C [NOCODOZOLE] | <25 | >320 | 40 | – | – | – |
| COC(=O)Nc1nc2cc(C(=O)c3sccc3C)ccc2[nH]1 | <25 | >320 | 2 | – | – | – |
| COC(=O)Nc1nc2cc(C(=O)c3cc(CC#N)cs3)ccc2[nH]1 | – | 160 | 0.02 | 2.9 | 80 | 80 |
| COC(=O)Nc1nc2cc(C(=O)c3cccs3)ccc2[nH]1 [NOCODAZOLE] | – | 80 | 0.1 | 5.7 | 75 | – |
| COC(=O)Nc1nc2cc(C(=O)c3cc(CN)cs3)ccc2[nH]1 | <25 | 20 | 2 | 120 | – | – |
| COC(=O)Nc1nc2cc(C(=O)c3cc(CC(=O)OCc4ccccc4)cs3)ccc2[nH]1 | – | – | – | 5.2 | – | – |
| COC(=O)Nc1nc2cc(C(=O)c3cc(C)cs3)ccc2[nH]1 | – | 80 | 0.1 | 17.6 | 95 | – |
| COC(=O)Nc1nc2c(C)c(C(=O)c3cccs3)ccc2[nH]1 | <25 | 40 | 4 | 106 | – | – |
| COC(=O)Nc1nc2cc(C(=O)c3cccs3)ccc2n1CCN | <25 | 80 | 30 | – | – | – |
| COC(=O)Nc1nc2cc(C(=O)c3cccs3)ccc2n1CCCCN | <25 | 80 | 30 | – | – | – |
| COC(=O)Nc1nc2c(C)cc(C(=O)c3cccs3)cc2[nH]1 | – | 30 | 0.06 | 0.86 | 45 | 50 |
| COC(=O)Nc1nc2cc(C(=O)c3cc(CNC(=O)OC(C)(C)C)cs3)ccc2[nH]1 | <25 | 160 | 0.5 | 23.3 | – | – |
| COC(=O)Nc1nc2cc(C(=O)c3cc(CO)cs3)ccc2[nH]1 | – | – | 1.8 | 22 | – | – |
| CCOC(=O)Cc1csc(C(=O)c2ccc3[nH]c(NC(=O)OC)nc3c2)c1 | – | 80 | 0.02 | 0.88 | 55 | 55 |
| CCCOC(=O)Nc1nc2cc(C(=O)c3cccs3)ccc2[nH]1 | <25 | >320 | 0.5 | – | – | – |
| COC(=O)Nc1nc2ccc(C(=O)c3cc(COC(=O)c4ccccc4)cs3)cc2[nH]1 | – | – | – | 1.95 | – | – |
| COC(=O)Nc1nc2cc(C(=O)c3cccs3)c(C)cc2[nH]1 | <25 | >320 | 8 | – | – | – |
| CC(C)OC(=O)Nc1nc2cc(C(=O)c3cccs3)ccc2[nH]1 | – | 320 | 0.2 | 14 | 45 | 30 |
| COC(=O)Nc1nc2cc(C(=O)c3cccs3)ccc2n1CCNC(=O)OCc1ccccc1 | – | – | 20 | – | – | – |
| COC(=O)Nc1nc2cc(C(=O)c3ccc(C)s3)ccc2[nH]1 | <25 | 160 | 10 | – | – | – |
| COC(=O)Nc1nc2cc(C(=O)c3cc(CC(=O)O)cs3)ccc2[nH]1 | <25 | 80 | 2 | 442 | – | – |
| COC(=O)Nc1nc2cc(C(=O)c3cc(CC(=O)OC(C)(C)C)cs3)ccc2[nH]1 | – | 160 | 0.07 | 7.5 | 105 | – |
| COC(=O)Nc1nc2cc(C(=O)c3cc(C(=O)C(F)(F)F)cs3)ccc2[nH]1 | – | – | 0.14 | 16 | – | – |
| COC(=O)N(C)c1nc2cc(C(=O)c3cccs3)ccc2[nH]1 | <25 | 40 | 50 | – | – | – |
